Among the data in ChEMBL document CHEMBL1821554, “Synthesis and anticancer activity of chalcone-pyrrolobenzodiazepine conjugates linked via 1,2,3-triazole ring side-armed with alkane spacers” (2011) are Activity and GI50 values, retold here.

Calls of active or inactive are those of the source. The calls are words filed in the database; no cut-off is given here.

Sequence of G1/S-specific cyclin-D1 (Homo sapiens) (P24385 whole entry): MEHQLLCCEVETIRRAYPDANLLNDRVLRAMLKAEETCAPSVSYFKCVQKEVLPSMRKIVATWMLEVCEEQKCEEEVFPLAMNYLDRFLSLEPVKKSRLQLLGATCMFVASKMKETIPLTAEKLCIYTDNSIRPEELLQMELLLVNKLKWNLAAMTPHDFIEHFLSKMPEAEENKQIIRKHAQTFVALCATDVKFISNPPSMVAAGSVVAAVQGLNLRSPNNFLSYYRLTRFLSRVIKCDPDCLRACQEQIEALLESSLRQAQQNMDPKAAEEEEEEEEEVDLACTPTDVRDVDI

The subject of one test is MCF7. The experiment in a line: Cell cycle arrest in human MCF7 cells assessed as accumulation at S phase at 10 uM after 24 hrs using propidium iodide staining based flow cytometric analysis (reference value: 12.92 +/- 1 %). In kind it is functional.
Regarding `COc1cc(/C=C/C(=O)c2ccccc2O)ccc1OCCCn1cc(COc2cc3c(cc2OC)C(=O)N2CCC[C@H]2C=N3)nn1`, the Activity came out at 9.52%.

The subject of the next test is MCF7. The experiment in a line: Cytotoxicity against human MCF7 cells assessed as reduction in cell viability at 4 uM after 24 hrs by MTT assay. In kind it is functional, cell-based. The method, boiled down:
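MCF-7 cells were seeded at 10,000 per well and left overnight, then treated with 4 µM compound for 24 h. MTT was added for 2 h at 37 °C, formazan was solubilized in extraction buffer, and OD was read at 570 nm. Untreated cells served as control. Three independent experiments, SD.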
Take `COc1cc(/C=C/C(=O)c2ccccc2O)ccc1OCCCn1cc(COc2cc3c(cc2OC)C(=O)N2CCC[C@H]2C=N3)nn1`: the result was Active.

In a further test the test system is A2780. The experiment in a line: Anticancer activity against human A2780 cells by SRB method. In kind it is functional. The method, boiled down:
(§1)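 Growth inhibition over a panel of human cancer lines (lung, ovarian, oral, colon, prostate, cervix, breast). Value is the 50% growth-inhibition concentration, reported as the mean ± standard error of the mean of three determinations.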
(In general: In SRB staining, fixed cells bind dye roughly in proportion to their protein.)
As usually defined, the GI50 is the concentration at which growth is held to half of that of the control. Read a low GI50 as more potent growth inhibition. As to `COc1cc(/C=C/C(=O)c2ccccc2O)ccc1OCCCn1cc(COc2cc3c(cc2OC)C(=O)N2CCC[C@H]2C=N3)nn1`, it took 170 nM to inhibit growth by half (GI50).

The test system of the next test is MCF7. The experiment in a line: Cell cycle arrest in human MCF7 cells assessed as accumulation at G2/M phase at 10 uM after 24 hrs using propidium iodide staining based flow cytometric analysis (reference value: 38.15 +/- 1.068 %). In kind it is functional. (In general: A flow cytometer gives signals particle by particle.)
As for `COc1cc(/C=C/C(=O)c2ccccc2O)ccc1OCCCn1cc(COc2cc3c(cc2OC)C(=O)N2CCC[C@H]2C=N3)nn1`, the Activity is 14.32%.

System in a further test: not listed separately
The experiment in a line: Anticancer activity against human Gurav cells by SRB method. In kind it is functional. A digest of the protocol: as §1
Take `COc1cc(/C=C/C(=O)c2ccccc2O)ccc1OCCCn1cc(COc2cc3c(cc2OC)C(=O)N2CCC[C@H]2C=N3)nn1`: halving of growth (GI50) required 2310 nM.

System in the next test: not listed separately
The experiment in a line: Down regulation of NF-kappaB activity expressed in human MCF7 cells transfected with NF-kB SEAP plasmid at 4 uM after 24 hrs by chemiluminescence-based luminometric analysis. In kind it is cell-based. A digest of the protocol:
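MCF-7 cells were transiently transfected with the NF-kB SEAP plasmid using lipofectamine 2000. After 24 h, cells were treated with 4 µM compound for 24 h. Lysates were assayed with a chemiluminescent reagent and read by luminometry and by 30 min X-ray film exposure. Transfected untreated cells served as control.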
As to `COc1cc(/C=C/C(=O)c2ccccc2O)ccc1OCCCn1cc(COc2cc3c(cc2OC)C(=O)N2CCC[C@H]2C=N3)nn1`, the result was Active.

In another test the test system is MCF7. The experiment in a line: Induction of cell cycle arrest at G1 phase in human MCF7 cells at 4 uM after 24 hrs using propidium iodide staining based flow cytometric analysis. In kind it is functional. A digest of the protocol:
(§2)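 MCF-7 cells were seeded at 5 × 10^5 per 60 mm dish and grown for 24 h, then exposed to 4 µM compound for 24 h. Cells were trypsinized, fixed in ice-cold 70% ethanol at 4 °C for 30 min and treated with 1 mg/ml RNase at 37 °C for 30 min. They were stained with propidium iodide/citrate/Triton X-100, and DNA content was read on 20,000 events by flow cytometry. Three independent repeats.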
On to `COc1cc(/C=C/C(=O)c2ccccc2O)ccc1OCCCn1cc(COc2cc3c(cc2OC)C(=O)N2CCC[C@H]2C=N3)nn1`, for which the outcome was Active.

The subject of the next test is MCF7. The experiment in a line: Cell cycle arrest in human MCF7 cells assessed as accumulation at G0 phase at 10 uM after 24 hrs using propidium iodide staining based flow cytometric analysis (reference value: 1.27 +/- 0.08 %). In kind it is functional.
As to `COc1cc(/C=C/C(=O)c2ccccc2O)ccc1OCCCn1cc(COc2cc3c(cc2OC)C(=O)N2CCC[C@H]2C=N3)nn1`, the Activity worked out at 12.06%.

A further test has as its system KB. The experiment in a line: Anticancer activity against human KB cells by SRB method. In kind it is functional. The method, boiled down:
as §1
`COc1cc(/C=C/C(=O)c2ccccc2O)ccc1OCCCn1cc(COc2cc3c(cc2OC)C(=O)N2CCC[C@H]2C=N3)nn1` came in with a GI50 of 2190 nM.

The subject of another test is A549. The experiment in a line: Anticancer activity against human A549 cells by SRB method. In kind it is functional. A digest of the protocol: as §1
For the compound `COc1cc(/C=C/C(=O)c2ccccc2O)ccc1OCCCn1cc(COc2cc3c(cc2OC)C(=O)N2CCC[C@H]2C=N3)nn1`, growth was halved (GI50) at 2330 nM.

The next test relates to PC-3. The experiment in a line: Anticancer activity against human PC3 cells by SRB method. In kind it is functional. A digest of the protocol:
as §1
Turning to `COc1cc(/C=C/C(=O)c2ccccc2O)ccc1OCCCn1cc(COc2cc3c(cc2OC)C(=O)N2CCC[C@H]2C=N3)nn1`, the GI50 is 2480 nM.

The next test deals with MCF7. As to the kind of experiment: Anticancer activity against human MCF7 cells by SRB method. In kind it is functional. The method, boiled down: as §1
For `COc1cc(/C=C/C(=O)c2ccccc2O)ccc1OCCCn1cc(COc2cc3c(cc2OC)C(=O)N2CCC[C@H]2C=N3)nn1`, growth was halved (GI50) at 2400 nM.

The next test concerns MCF7. As to the kind of experiment: Cell cycle arrest in human MCF7 cells assessed as accumulation at G1 phase at 10 uM after 24 hrs using propidium iodide staining based flow cytometric analysis (reference value: 47.64 +/- 1.49 %). In kind it is functional.
Consider `COc1cc(/C=C/C(=O)c2ccccc2O)ccc1OCCCn1cc(COc2cc3c(cc2OC)C(=O)N2CCC[C@H]2C=N3)nn1`, for which the Activity worked out at 64.08%.

A further test deals with HOP-62. As to the kind of experiment: Anticancer activity against human HOP62 cells by SRB method. In kind it is functional. The method, boiled down: as §1
Turning to `COc1cc(/C=C/C(=O)c2ccccc2O)ccc1OCCCn1cc(COc2cc3c(cc2OC)C(=O)N2CCC[C@H]2C=N3)nn1`, the concentration for 50% growth inhibition (GI50) turned out to be 2920 nM.

The next test deals with MCF7. As to the kind of experiment: Induction of apoptosis in human MCF7 cells assessed as down regulation of Bcl-xL expression at 4 uM after 24 hrs by Western blot.
In the case of `COc1cc(/C=C/C(=O)c2ccccc2O)ccc1OCCCn1cc(COc2cc3c(cc2OC)C(=O)N2CCC[C@H]2C=N3)nn1`, the outcome was Active.

The next test deals with MCF7. The experiment in a line: Downregulation of cyclin D1 protein expression in human MCF7 cells at 4 uM after 24 hrs by Western blot analysis. In kind it is functional, cell-based. The method, boiled down:
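MCF-7 cells at 80% confluency were treated with 4 µM compound for 24 h. Cells were lysed in RIPA buffer with protease inhibitors and protein was quantified by Bradford. 50 µg per lane was run on 12% SDS-PAGE and transferred to PVDF. Blots were probed overnight at 4 °C with rabbit polyclonal anti-cyclin D1, with β-actin as loading control, and detected by chemiluminescence.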
Turning to `COc1cc(/C=C/C(=O)c2ccccc2O)ccc1OCCCn1cc(COc2cc3c(cc2OC)C(=O)N2CCC[C@H]2C=N3)nn1`, the result was Active.

The test system of the next test is COLO 205. The experiment in a line: Anticancer activity against human COLO205 cells by SRB method. In kind it is functional. A digest of the protocol:
as §1
Regarding `COc1cc(/C=C/C(=O)c2ccccc2O)ccc1OCCCn1cc(COc2cc3c(cc2OC)C(=O)N2CCC[C@H]2C=N3)nn1`, the GI50 is 150 nM.

The next test concerns MCF7. The experiment in a line: Cytotoxicity against human MCF7 cells assessed as reduction in cell viability at 2 uM after 24 hrs by MTT assay. In kind it is functional, cell-based.
For `COc1cc(/C=C/C(=O)c2ccccc2O)ccc1OCCCn1cc(COc2cc3c(cc2OC)C(=O)N2CCC[C@H]2C=N3)nn1`, the outcome was inactive.

In the next test the test system is ZR-75-1. The experiment in a line: Anticancer activity against human ZR-75-1 cells by SRB method. In kind it is functional. The method, boiled down: as §1
`COc1cc(/C=C/C(=O)c2ccccc2O)ccc1OCCCn1cc(COc2cc3c(cc2OC)C(=O)N2CCC[C@H]2C=N3)nn1` gave a GI50 of 2200 nM.

The next test has as its target G1/S-specific cyclin-D1 (Homo sapiens) (UniProt P24385). As to the kind of experiment: Down regulation of Cyclin D1 promoter activity expressed in human MCF7 cells co-transfected with luciferase gene at 4 uM after 24 hrs by luciferase reporter gene assay. In kind it is cell-based. The method, boiled down:
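MCF-7 cells were transfected for 24 h with the cyclin D1 promoter (−1745) luciferase construct, which contains an NF-kB site. Cells were then treated with 4 µM compound (final) for a further 24 h, and lysate luciferase was measured by luminometer. Untransfected cells served as negative control and transfected untreated cells as control.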
A general note: Reporter assays use an easily measured gene product as a stand-in for the process of interest.
For the compound `COc1cc(/C=C/C(=O)c2ccccc2O)ccc1OCCCn1cc(COc2cc3c(cc2OC)C(=O)N2CCC[C@H]2C=N3)nn1`, the result was Active.

A further test relates to MCF7. As to the kind of experiment: Induction of apoptosis in human MCF7 cells assessed as down regulation of Bcl2 expression at 4 uM after 24 hrs by ELISA. In kind it is functional, cell-based. A digest of the protocol:
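MCF-7 cells were treated with 4 µM compound for 24 h. Lysates were added to Bcl2 antibody-coated wells, followed by biotinylated anti-human Bcl2 monoclonal antibody, and bound Bcl2 was detected with streptavidin-HRP (sandwich ELISA).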
With `COc1cc(/C=C/C(=O)c2ccccc2O)ccc1OCCCn1cc(COc2cc3c(cc2OC)C(=O)N2CCC[C@H]2C=N3)nn1`, the result was Active.

In another test the test system is MCF7. As to the kind of experiment: Cell cycle arrest in human MCF7 cells assessed as accumulation at G0/G1 phase at 4 uM after 24 hrs using propidium iodide staining based flow cytometric analysis. In kind it is functional. A digest of the protocol: as §2
Turning to `COc1cc(/C=C/C(=O)c2ccccc2O)ccc1OCCCn1cc(COc2cc3c(cc2OC)C(=O)N2CCC[C@H]2C=N3)nn1`, the Activity came out at 76.87%.
